Series [1] in a line: Antiinflammatory activity in human SAEC assessed as inhibition of Poly(I:C) induced CIG5 expression by measuring residual activity rate at 10 uM pretreated for 24 hrs followed by Poly(I:C) addition for 4 hrs by qRT-PCR analysis. The class given is functional. Conditions: time 28 hrs. A digest of the protocol:
(§1)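 hSAECs pretreated with compound at 10 μM final for 24 h, then poly(I:C) 10 μg/mL for 4 h. CIG5 or IL-6 mRNA measured by qRT-PCR (ΔΔCt, normalized to PPIA). Residual activity given as % of poly(I:C)-alone control, mean ± SD of three independent measurements.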
For orientation: Real-time PCR tracks product formation cycle by cycle.

A short description of series [2]: Antiinflammatory activity in human SAEC assessed as inhibition of Poly(I:C) induced CIG5 expression pretreated for 24 hrs followed by Poly(I:C) addition for 4 hrs by qRT-PCR analysis. The class given is functional, cell-based. An outline of the steps: (§2)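 Poly(I:C) 10 μg/mL then added for 4 h. CIG5 or IL-6 mRNA measured by qRT-PCR (ΔΔCt, PPIA normalized). IC50 from a four-parameter fit, mean ± SD of three independent runs.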

Series [3] in a line: Antiinflammatory activity in human SAEC assessed as inhibition of Poly(I:C) induced IL-6 expression pretreated for 24 hrs followed by Poly(I:C) addition for 4 hrs by qRT-PCR analysis. The class given is functional, cell-based. An outline of the steps:
as §2

The nature of series [4]: Antiinflammatory activity in human SAEC assessed as inhibition of Poly(I:C) induced IL-6 expression by measuring residual activity rate at 10 uM pretreated for 24 hrs followed by Poly(I:C) addition for 4 hrs by qRT-PCR analysis. The class given is functional. Conditions: time 28 hrs. A digest of the protocol:
as §1

Another series concerns the target CREB-binding protein (Homo sapiens, UniProt Q92793). Briefly: Binding affinity CBP (unknown origin) incubated for 1 hr by TR-FRET assay. Background: In TR-FRET formats the signal depends on donor and acceptor labels being close together.
For series [5], the target named is T1, Bromodomain testis-specific protein (Homo sapiens, UniProt Q58F21). The series can be described thus: Binding affinity BRDT BD2 (unknown origin) incubated for 1 hr by TR-FRET assay.
For series [6], the target named is T1, Bromodomain testis-specific protein. The series can be described thus: Binding affinity BRDT BD1 (unknown origin) incubated for 1 hr by TR-FRET assay.
For the next series, the system named is Mus musculus. Briefly: Antiinflammatory activity in C57BL/6 mouse model of poly(I:C)-induced acute airway inflammation assessed as decrease in H3K122Ac accumulation in lung tissue at 10 mg/kg, po administered 1 day prior to poly(I:C) stimulation by immunofluorescence analysis. The class given is functional, organism-based. An outline of the steps: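 Same mouse model: 10 mg/kg po one day before, plus a second dose with intranasal poly(I:C) (300 μg). Lungs collected one day later. H3K122Ac detected by immunofluorescence on paraffin lung sections and quantified as fold change in total fluorescence intensity.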

The subject of another series is SAEC. Briefly: Antiinflammatory activity in human SAEC assessed as decrease in H3K122Ac accumulation by immunofluorescence analysis. The series is classed as functional, cell-based. An outline of the steps: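 Immortalized human small airway epithelial cells stimulated with poly(I:C) at 10 μg/mL. H3K122Ac detected by immunofluorescence and quantified as fold change in total fluorescence intensity.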

Series [7] in a line: Aqueous solubility of the compound after 24 hrs by HPLC analysis. The series is classed as physicochemical. The conditions noted are these: buffer. An outline of the steps: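 Compound suspended in water and shaken 24 h at 25 °C, then centrifuged and filtered. Supernatant analyzed by C18 reverse-phase HPLC with one-point calibration against solutions of known concentration.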

Series [8] addresses T2, Bromodomain-containing protein 4 (Homo sapiens, UniProt O60885). Briefly: Binding affinity human BRD4 BD2 incubated for 1 hr by TR-FRET assay.
Series [9] addresses T3, Bromodomain-containing protein 2 (Homo sapiens, UniProt P25440). The series can be described thus: Binding affinity BRD2 BD1 (unknown origin) incubated for 1 hr by TR-FRET assay. An outline of the steps: (§3)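 Commercial TR-FRET kit with recombinant BRD2 bromodomain. Inhibitor at 0.01 nM–100 μM, 1 h at room temperature. Excitation 340 nm; 670/620 nm emission ratio read with 100 μs delay. IC50 from a four-parameter fit, mean of three runs.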

Series [10] deals with T3, Bromodomain-containing protein 2. The series can be described thus: Binding affinity BRD2 BD2 (unknown origin) incubated for 1 hr by TR-FRET assay. An outline of the steps:
as §3

The target in series [11] is T2, Bromodomain-containing protein 4. Briefly: Binding affinity recombinant human BRD4 BD1 (42 to 168 residues) expressed in Escherichia coli BL21(DE3) incubated for 1 hr by TR-FRET assay.

Values after ≈ are worked out from the molar mass of the structure shown. Active and inactive are the calls of the source. The rule behind the calls is not given here.

T3 sequence (P25440 whole entry): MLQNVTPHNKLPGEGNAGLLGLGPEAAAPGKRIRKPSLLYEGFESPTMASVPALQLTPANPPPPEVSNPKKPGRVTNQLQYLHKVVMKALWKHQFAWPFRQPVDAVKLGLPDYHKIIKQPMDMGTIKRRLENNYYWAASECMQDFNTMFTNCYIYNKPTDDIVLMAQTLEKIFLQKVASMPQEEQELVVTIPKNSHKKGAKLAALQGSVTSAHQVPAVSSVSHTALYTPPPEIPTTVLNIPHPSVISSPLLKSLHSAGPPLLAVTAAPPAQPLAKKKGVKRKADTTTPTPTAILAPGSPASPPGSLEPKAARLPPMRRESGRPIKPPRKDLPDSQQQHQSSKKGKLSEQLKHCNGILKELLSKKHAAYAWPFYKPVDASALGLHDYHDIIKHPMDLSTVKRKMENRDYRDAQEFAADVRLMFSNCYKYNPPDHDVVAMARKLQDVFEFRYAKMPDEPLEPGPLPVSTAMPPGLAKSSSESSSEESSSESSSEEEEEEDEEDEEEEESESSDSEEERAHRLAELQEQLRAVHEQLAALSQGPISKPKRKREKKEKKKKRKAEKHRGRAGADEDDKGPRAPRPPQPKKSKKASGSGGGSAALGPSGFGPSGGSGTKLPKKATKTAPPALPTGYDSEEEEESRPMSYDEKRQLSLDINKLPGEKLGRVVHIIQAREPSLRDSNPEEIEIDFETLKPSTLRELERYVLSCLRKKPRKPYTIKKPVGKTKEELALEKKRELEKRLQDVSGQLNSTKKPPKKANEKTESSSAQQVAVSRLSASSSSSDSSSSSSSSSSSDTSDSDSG
CREB-binding protein, sequence (Q92793 whole entry): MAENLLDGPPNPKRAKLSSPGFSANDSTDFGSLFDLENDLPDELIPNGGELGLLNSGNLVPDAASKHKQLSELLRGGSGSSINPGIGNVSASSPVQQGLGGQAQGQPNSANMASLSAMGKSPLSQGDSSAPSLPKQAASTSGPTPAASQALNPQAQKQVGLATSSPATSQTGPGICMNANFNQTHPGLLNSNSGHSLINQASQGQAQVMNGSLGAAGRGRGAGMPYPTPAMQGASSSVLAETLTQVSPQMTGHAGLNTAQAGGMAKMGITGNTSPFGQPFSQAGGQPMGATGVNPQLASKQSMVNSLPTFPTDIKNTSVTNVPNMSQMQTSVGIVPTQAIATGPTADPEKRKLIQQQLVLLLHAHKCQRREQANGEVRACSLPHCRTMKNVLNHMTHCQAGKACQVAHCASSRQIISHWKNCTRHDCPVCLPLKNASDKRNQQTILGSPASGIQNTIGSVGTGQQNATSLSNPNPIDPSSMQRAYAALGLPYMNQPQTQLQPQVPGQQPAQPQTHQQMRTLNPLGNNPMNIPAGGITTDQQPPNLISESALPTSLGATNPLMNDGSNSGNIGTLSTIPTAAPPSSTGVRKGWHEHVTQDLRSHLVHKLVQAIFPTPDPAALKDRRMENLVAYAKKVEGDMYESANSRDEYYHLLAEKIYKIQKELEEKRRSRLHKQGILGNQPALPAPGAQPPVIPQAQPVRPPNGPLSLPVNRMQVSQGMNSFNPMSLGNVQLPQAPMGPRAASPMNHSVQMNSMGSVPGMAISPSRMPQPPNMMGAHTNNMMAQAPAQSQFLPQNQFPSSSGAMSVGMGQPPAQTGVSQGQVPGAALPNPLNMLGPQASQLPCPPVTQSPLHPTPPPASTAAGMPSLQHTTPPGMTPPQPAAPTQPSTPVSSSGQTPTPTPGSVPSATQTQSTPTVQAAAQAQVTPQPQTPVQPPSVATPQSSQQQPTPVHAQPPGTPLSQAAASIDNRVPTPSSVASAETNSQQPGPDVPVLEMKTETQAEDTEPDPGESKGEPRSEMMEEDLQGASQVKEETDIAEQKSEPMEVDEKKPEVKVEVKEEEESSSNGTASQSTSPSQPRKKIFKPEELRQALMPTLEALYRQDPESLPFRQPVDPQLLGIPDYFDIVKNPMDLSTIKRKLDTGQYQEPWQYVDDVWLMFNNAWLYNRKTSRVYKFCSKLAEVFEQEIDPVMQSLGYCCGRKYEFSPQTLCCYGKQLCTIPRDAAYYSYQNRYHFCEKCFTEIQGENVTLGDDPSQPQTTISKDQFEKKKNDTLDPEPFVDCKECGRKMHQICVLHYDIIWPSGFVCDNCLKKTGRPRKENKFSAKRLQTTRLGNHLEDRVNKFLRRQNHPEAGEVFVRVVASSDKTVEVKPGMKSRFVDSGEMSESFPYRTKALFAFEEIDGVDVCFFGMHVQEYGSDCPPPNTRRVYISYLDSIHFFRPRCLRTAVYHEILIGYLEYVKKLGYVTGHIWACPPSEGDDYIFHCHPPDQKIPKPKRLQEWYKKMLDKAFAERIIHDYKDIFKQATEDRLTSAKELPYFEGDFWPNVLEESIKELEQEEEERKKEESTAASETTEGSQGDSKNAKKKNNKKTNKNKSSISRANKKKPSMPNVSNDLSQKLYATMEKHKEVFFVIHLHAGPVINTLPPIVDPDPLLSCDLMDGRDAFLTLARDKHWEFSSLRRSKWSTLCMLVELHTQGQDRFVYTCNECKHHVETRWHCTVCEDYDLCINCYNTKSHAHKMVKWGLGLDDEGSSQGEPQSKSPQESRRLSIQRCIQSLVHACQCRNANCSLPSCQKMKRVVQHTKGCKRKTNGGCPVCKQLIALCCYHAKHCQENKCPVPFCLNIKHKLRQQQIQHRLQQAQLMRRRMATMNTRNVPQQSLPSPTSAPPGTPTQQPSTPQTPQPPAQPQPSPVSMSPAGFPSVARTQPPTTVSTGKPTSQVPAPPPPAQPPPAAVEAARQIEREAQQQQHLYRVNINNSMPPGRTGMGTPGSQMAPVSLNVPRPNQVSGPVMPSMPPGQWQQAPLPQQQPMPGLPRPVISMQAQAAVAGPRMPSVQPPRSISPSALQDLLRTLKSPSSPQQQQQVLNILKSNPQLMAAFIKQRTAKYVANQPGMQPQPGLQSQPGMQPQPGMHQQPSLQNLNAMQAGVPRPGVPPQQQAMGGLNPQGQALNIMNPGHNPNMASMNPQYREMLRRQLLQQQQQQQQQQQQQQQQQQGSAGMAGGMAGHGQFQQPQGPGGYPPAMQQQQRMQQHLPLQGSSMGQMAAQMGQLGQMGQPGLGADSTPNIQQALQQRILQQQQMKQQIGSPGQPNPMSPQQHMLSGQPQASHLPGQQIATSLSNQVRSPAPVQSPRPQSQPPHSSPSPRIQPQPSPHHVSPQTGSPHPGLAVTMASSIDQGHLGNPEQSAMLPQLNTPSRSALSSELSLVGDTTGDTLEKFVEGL

With `Cc1ccc(S(=O)(=O)OC[C@@H]2CCCN2S(=O)(=O)c2ccc(NC(=O)Nc3ccc(C(F)(F)F)cc3)cc2)cc1`, the Activity is reported as 0.63% in series [1] and 6.98% in series [4]. In addition, the IC50 is 10800 nM in [2] and 4310 nM in series [3].
On to `COC(=O)[C@@H]1CCCN1S(=O)(=O)c1ccc(NC(=O)Nc2ccc(F)cc2)cc1`, for which the Activity in series [1] stood at 28.8%; in [4], 149%.
As for `COC(=O)[C@@H]1CCCN1S(=O)(=O)c1cccc(NC(=O)Nc2ccc(C(F)(F)F)cc2)c1`, the Activity in series [1] is on record as 163%; in [4], 19.9%.
In the case of `COc1cc(OC)c2c(=O)[nH]c(-c3cc(C)c(OCCO)c(C)c3)nc2c1` [APABETALONE], the IC50 on CREB-binding protein is greater than 10000 nM; in [5], 696 nM; in [6], 5030 nM.
`O=C1CCc2cc(NC(=O)Nc3ccc(C(F)(F)F)cc3)ccc2N1`: the Activity in series [1] turned out to be 3.34%; in series [4] it was 106%.
As to `COC(=O)[C@@H]1CCCN1S(=O)(=O)c1ccc(N(C(=O)Nc2ccc(C(F)(F)F)cc2)C(C)C)cc1`, the Activity is recorded as 461% in series [1] and 62.8% in series [4].
Turning to `COC(=O)[C@@H]1CCCN1S(=O)(=O)c1ccc(NC(=O)Nc2ccc(OC(F)(F)F)cc2)cc1`, the Activity in [1] is 20.5%; in series [4], 14.3%.
Turning to `Cc1sc2c(c1C)C(c1ccc(Cl)cc1)=N[C@@H](CC(=O)OC(C)(C)C)c1nnc(C)n1-2`, the Activity in series [1] came out at 2.6%; in series [4], 8.1%. Also, the IC50 in series [2] is 970 nM. In addition, the outcome with Mus musculus and with SAEC was Active.
As to `COC(=O)[C@@H]1CCCN1S(=O)(=O)c1ccc(NC(=O)Nc2ccc(OC)cc2)cc1`, the Activity in series [1] amounted to 73.3%; in [4], 418%.
As to `O=C(Nc1ccc(N2CCS(=O)(=O)CC2)cc1)Nc1ccc(C(F)(F)F)cc1`, the values for the Activity in series [1] and in series [4] were 6.14% and 73.6%, respectively.
Turning to `CC(=O)N1CCN(S(=O)(=O)c2ccc(NC(=O)Nc3ccc(C(F)(F)F)cc3)cc2)CC1`, the values for the Activity in series [1] and in [4] were 20% and 15.2%, respectively.
Turning to `COC(=O)[C@@H]1CCCN1S(=O)(=O)c1ccc(NC(=O)Nc2ccccc2)cc1`, the Activity amounted to 75.3% in series [1] and 237% in series [4].
Take `COC(=O)[C@@H]1CCCN1S(=O)(=O)c1ccc(NC(=O)NCc2ccc(C(F)(F)F)cc2)cc1`: the values for the Activity in series [1] and in series [4] were 150% and 40.4%, respectively.
Take `CCOC(=O)[C@H]1CCCN1S(=O)(=O)c1ccc(NC(=O)Nc2ccc(C(F)(F)F)cc2)cc1`: the figures for the Activity in series [1] and in series [4] were 4.74% and 0.57%, respectively.
For the compound `Cc1cc(/N=N/c2ccc(S(=O)(=O)NC3CCCC3)cc2)c(N)cc1O`, in [7], the solubility was determined as 12.8 µg/mL (≈ 34.2 µM). Besides, the Activity is recorded as 15.6% in series [1] and 0.91% in series [4].
`COC(=O)[C@@H]1CCCN1S(=O)(=O)c1ccc(NC(=O)Nc2ccc(C(F)(F)F)c(C)c2)cc1`: the results for the Activity in series [1] and in series [4] were 64.7% and 42.5%, respectively.
For `COC(=O)[C@@H]1CCCN1S(=O)(=O)c1ccc(NC(=O)c2ccc(C(F)(F)F)cc2)cc1`, the Activity in [1] was 105%; in series [4], 71%.
Take `COC(=O)[C@@H]1CCCN1S(=O)(=O)c1ccc(NC(=O)Nc2ccc(O)cc2)cc1`: the Activity in series [1] worked out at 326%; in [4], 45.2%.
Taken in the same sequence, the figures for `O=C(Nc1ccc(C(F)(F)F)cc1)Nc1ccc(S(=O)(=O)NC2CCCC2)cc1` were 28% and 190%.
`COC(=O)[C@@H]1CCCN1S(=O)(=O)c1ccc(NC(=O)Nc2cccc(C(F)(F)F)c2)cc1`: the Activity is 4% in series [1] and 66.7% in [4].
Take `CN1CCN(C(=O)[C@@H]2CCCN2S(=O)(=O)c2ccc(NC(=O)Nc3ccc(C(F)(F)F)cc3)cc2)CC1`: the values for the Activity in series [1] and in series [4] were 5.47% and 6.63%, respectively.
On to `COC(=O)[C@@H]1CCCN1S(=O)(=O)c1ccc(NC(=O)Nc2ccc(C(F)(F)F)cc2)cc1`, for which the Activity is recorded as 2.19% in series [1] and 3.42% in series [4]. In addition, the IC50 worked out at 1350 nM in series [2] and 1830 nM in [3].
As to `COC(=O)[C@@H]1CCCN1S(=O)(=O)c1ccc(NC(=O)Nc2ccc(C(F)(F)F)cc2)c(F)c1`, the Activity in series [1] was found to be 137%; in [4] it was 51.9%.
With `COC(=O)[C@H]1CCCN1S(=O)(=O)c1ccc(NC(=O)Nc2ccc(C(F)(F)F)cc2)cc1`, the Activity in [1] was 2.21%; in [4], 0.47%.
Take `O=C(Nc1ccc(C(F)(F)F)cc1)Nc1ccc(S(=O)(=O)N2CCCC2)cc1`: the Activity in series [1] came out at 24.3%; in series [4] it was 102%.
As to `O=C(Nc1ccc(C(F)(F)F)cc1)Nc1ccc(S(=O)(=O)N2CCC[C@H]2C(=O)O)cc1`, the Activity was 214% in series [1] and 25.3% in series [4].
`O=C(Nc1ccc(C(F)(F)F)cc1)Nc1ccc(S(=O)(=O)N2CCC[C@H]2C(=O)Nc2ccccc2)cc1`: the values for the Activity in series [1] and in series [4] were 0.62% and 13.7%, respectively. Moreover, the IC50 is 2060 nM in series [2] and 1880 nM in [3].
Regarding `COC(=O)c1ccc(NC(=O)[C@@H]2CCCN2S(=O)(=O)c2ccc(NC(=O)Nc3ccc(C(F)(F)F)cc3)cc2)cc1`, the values for the Activity in series [1] and in series [4] were 4.58% and 23.7%, respectively.
The like results for `NC(=O)[C@@H]1CCCN1S(=O)(=O)c1ccc(NC(=O)Nc2ccc(C(F)(F)F)cc2)cc1` were, in that order, 22.6% and 12.7%.
On to `O=C(Nc1ccc(C(F)(F)F)cc1)Nc1ccc(S(=O)(=O)N2CCC[C@H]2C(=O)Nc2ccccn2)cc1`, for which the Activity in series [1] amounted to 1.12%; in series [4], 32.8%.
As to `COC(=O)[C@@H]1CCCN1S(=O)(=O)c1ccc(NC(=O)Nc2ccc(C(F)(F)F)c(Cl)c2)cc1`, the Activity was found to be 74.7% in series [1] and 37.9% in [4].
Regarding `O=C(Nc1ccc(C(F)(F)F)cc1)Nc1ccc(S(=O)(=O)N2CCC[C@H]2CO)cc1`, the IC50 is 746 nM in series [8]; 1250 nM in series [9]; 860 nM in series [2]; 2290 nM in series [3]; 1210 nM in series [10]; 138 nM in series [11]. The Activity stood at 0.39% in series [1] and 1.71% in [4].
Consider `COC(=O)[C@@H]1CCCN1C(=O)c1ccc(NC(=O)Nc2ccc(C(F)(F)F)cc2)cc1`, for which the Activity was 5.79% in series [1] and 16.5% in [4].
Taken in the same sequence, the figures for `COC(=O)[C@@H]1CCCN1S(=O)(=O)c1ccc(N/N=C(\C#N)C(=O)c2ccc(OC(F)(F)F)cc2)cc1` were 1.02% and 17.5%.
As to `COC(=O)[C@@H]1CCCN1S(=O)(=O)c1ccccc1NC(=O)Nc1ccc(C(F)(F)F)cc1`, the values for the Activity in series [1] and in series [4] were 12.6% and 2.63%, respectively.
For `COC(=O)[C@@H]1CCCN1S(=O)(=O)c1ccc(NC(=O)Nc2ccc(C(F)(F)F)cc2)cc1OC`, the values for the Activity in series [1] and in series [4] were 59.5% and 22.5%, respectively.
Regarding `O=C(Nc1ccc(C(F)(F)F)cc1)Nc1ccc(S(=O)(=O)N2CCC(N3CCCC3)CC2)cc1`, the results for the Activity in [1] and in series [4] were 10% and 0.31%, respectively.

By IC50 is commonly meant the concentration that gives 50% inhibition. The solubility is how much of the substance goes into solution per volume. Read a low solubility as a poorly soluble substance.

Values taken from ChEMBL document CHEMBL5042517, “Discovery, X-ray Crystallography, and Anti-inflammatory Activity of Bromodomain-containing Protein 4 (BRD4) BD1 Inhibitors Targeting a Distinct New Binding Site” (J Med Chem, 2022).
